Assay results published in ChEMBL document CHEMBL1133431, “1,3-Diarylcycloalkanopyrazoles and diphenyl hydrazides as selective inhibitors of cyclooxygenase-2” (Bioorg Med Chem Lett, 2000).

Assays:
[1] = biological target: Prostaglandin G/H synthase 1 (Homo sapiens, UniProt P23219); test: Inhibitory activity against human prostaglandin G/H synthase 1 in platelet-rich plasma measured by the presence of thromboxane A2
Method in brief: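 Human peripheral blood drawn into heparin; platelet-rich plasma collected by centrifugation (200×g, 20 min, room temperature) and diluted 1:20 in 0.9% NaCl. Compound or vehicle preincubated 15 min at 37 °C, then stimulated with calcium ionophore A-23187 (free acid) for 15 min at 37 °C, then chilled on ice 5 min. Supernatant thromboxane B2 measured by radioimmunoassay.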

[2] = biological target: T1, Prostaglandin G/H synthase 2 (Homo sapiens, UniProt P35354); test: Inhibitory activity against human prostaglandin G/H synthase 2 in ECV-304 cells measured by the presence of PGE-2; type: cell-based
T1 sequence (P35354 whole entry): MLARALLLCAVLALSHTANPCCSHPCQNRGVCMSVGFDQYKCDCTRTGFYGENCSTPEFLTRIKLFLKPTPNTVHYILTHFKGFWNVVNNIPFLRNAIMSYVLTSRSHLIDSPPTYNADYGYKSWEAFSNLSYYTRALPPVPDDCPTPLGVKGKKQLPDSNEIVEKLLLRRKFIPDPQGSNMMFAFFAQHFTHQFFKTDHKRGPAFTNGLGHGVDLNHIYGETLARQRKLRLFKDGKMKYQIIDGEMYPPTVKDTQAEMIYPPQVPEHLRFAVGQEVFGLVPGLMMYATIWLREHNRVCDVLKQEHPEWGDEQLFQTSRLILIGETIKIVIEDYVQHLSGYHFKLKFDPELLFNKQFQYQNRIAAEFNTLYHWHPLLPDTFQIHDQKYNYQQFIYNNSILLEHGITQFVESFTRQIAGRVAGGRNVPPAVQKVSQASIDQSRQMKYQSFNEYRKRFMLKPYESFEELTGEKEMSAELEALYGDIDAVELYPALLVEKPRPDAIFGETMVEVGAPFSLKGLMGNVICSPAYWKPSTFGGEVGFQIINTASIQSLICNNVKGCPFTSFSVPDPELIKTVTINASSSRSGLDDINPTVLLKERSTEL

Prostaglandin G/H synthase 1, sequence (P23219 whole entry): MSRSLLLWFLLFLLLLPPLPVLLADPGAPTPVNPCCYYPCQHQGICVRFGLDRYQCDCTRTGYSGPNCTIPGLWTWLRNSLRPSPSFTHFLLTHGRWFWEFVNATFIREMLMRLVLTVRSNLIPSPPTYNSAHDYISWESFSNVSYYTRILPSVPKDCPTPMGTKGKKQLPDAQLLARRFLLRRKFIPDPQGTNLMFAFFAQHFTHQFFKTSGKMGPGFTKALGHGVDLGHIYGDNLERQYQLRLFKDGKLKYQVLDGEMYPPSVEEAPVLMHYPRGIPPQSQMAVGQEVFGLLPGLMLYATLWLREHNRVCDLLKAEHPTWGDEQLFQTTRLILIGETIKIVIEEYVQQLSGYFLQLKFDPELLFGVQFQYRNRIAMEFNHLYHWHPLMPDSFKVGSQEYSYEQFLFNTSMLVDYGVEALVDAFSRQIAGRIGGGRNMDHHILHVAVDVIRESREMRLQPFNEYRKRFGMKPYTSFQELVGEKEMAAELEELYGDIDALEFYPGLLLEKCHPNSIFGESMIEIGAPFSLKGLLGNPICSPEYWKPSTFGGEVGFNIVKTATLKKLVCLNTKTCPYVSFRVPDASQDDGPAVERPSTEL

Compound: Clc1ccc(-c2nn(-c3ccc(Cl)cc3)c3c2CCC3)cc1
- IC50 [1]: > 10 µM
- IC50 [2]: > 10 µM

Compound: COc1ccc(-n2nc(-c3ccc(Cl)cc3)c3c2CCCCC3)cc1
- IC50 [1]: > 10 µM

Compound: COc1ccc(C(=O)NNc2ccc(Cl)cc2)cc1
- IC50 [1]: > 10 µM
- IC50 [2]: 0.47 µM

Compound: Cc1ccc(NNC(=O)c2ccccc2)cc1
- IC50 [1]: > 10 µM
- IC50 [2]: 0.33 µM

Compound: c1ccc(-c2nn(-c3ccccc3)c3c2CCC3)cc1
- IC50 [1]: > 10 µM

Compound: COc1ccc(NNC(=O)c2ccccc2)cc1
- IC50 [1]: > 10 µM
- IC50 [2]: 0.18 µM

Compound: O=C(NNc1ccccc1)c1ccc(Cl)cc1
- IC50 [1]: > 10 µM
- IC50 [2]: 0.33 µM

Compound: CS(=O)(=O)c1ccc(-n2nc(-c3ccc(Cl)cc3)c3c2CCCC3)cc1
- IC50 [1]: > 10 µM
- IC50 [2]: > 10 µM

Compound: CS(=O)(=O)c1ccc(NNC(=O)c2ccc(Cl)cc2)cc1
- IC50 [1]: > 10 µM
- IC50 [2]: > 10 µM

Compound: O=C(NNc1ccc(Cl)cc1)c1ccccc1
- IC50 [1]: > 10 µM
- IC50 [2]: 0.53 µM

Compound: COc1ccc(-n2nc(-c3ccc(Cl)cc3)c3c2CCC(N(O)C(C)=O)C3)cc1 (configuration not stated)
- IC50 [1]: > 10 µM
- IC50 [2]: 2.4 µM

Compound: Cc1ccc(NNC(=O)c2ccc(Cl)cc2)cc1
- IC50 [1]: > 10 µM
- IC50 [2]: 0.01 µM

Compound: COc1ccc(-n2nc(-c3ccc(Cl)cc3)c3c2CCC(NOC(C)=O)C3)cc1 (configuration not stated)
- IC50 [1]: > 10 µM
- IC50 [2]: > 10 µM

Compound: O=C(NNc1ccccc1)c1ccccc1
- IC50 [1]: > 10 µM
- IC50 [2]: 10 µM

Compound: O=C(NNc1ccc(Cl)cc1)c1ccc(Cl)cc1
- IC50 [1]: > 10 µM
- IC50 [2]: 0.34 µM

Compound: COc1ccc(NNC(=O)c2ccc(Cl)cc2)cc1
- IC50 [1]: > 10 µM
- IC50 [2]: 0.13 µM

Compound: COc1ccc(-n2nc(-c3ccc(Cl)cc3)c3c2CCC(F)C3)cc1 (configuration not stated)
- IC50 [1]: > 10 µM

Compound: Cc1ccc(-n2nc(-c3ccc(Cl)cc3)c3c2CCCCC3)cc1
- IC50 [1]: > 10 µM

Compound: COc1ccc(C(=O)NNc2ccccc2)cc1
- IC50 [1]: > 10 µM
- IC50 [2]: > 10 µM

Compound: COc1ccc(-n2nc(-c3ccc(Cl)cc3)c3c2CCC(O)C3)cc1 (configuration not stated)
- IC50 [1]: > 10 µM
- IC50 [2]: 0.46 µM

Compound: CS(=O)(=O)c1ccc(-n2nc(-c3ccc(F)cc3)c3c2CCCC3)cc1
- IC50 [1]: > 10 µM
- IC50 [2]: > 10 µM

Compound: CS(=O)(=O)c1ccc(NNC(=O)c2ccccc2)cc1
- IC50 [1]: > 10 µM
- IC50 [2]: > 10 µM

Compound: CS(=O)(=O)c1ccc(-n2nc(-c3ccc(Cl)cc3)c3c2CCCCC3)cc1
- IC50 [2]: > 10 µM

Compound: Clc1ccc(-c2nn(-c3ccc(Cl)cc3)c3c2CCCCC3)cc1
- IC50 [1]: > 10 µM
